{
  "source": "paper PMC9909812",
  "about": "(ACS Omega, 2023)",
  "key": {"inflamed tissue": {"test_system": "inflamed tissue", "assay": "Biodistribution of ^68Ga-DOTA-BSA in the turpentine oil inflammation model", "assay_type": "in vivo, mice", "conditions": "5–10 MBq, mean ± SD, n = 3", "procedure,_shortened": "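Inflammation induced by s.c. injection of 30 μL turpentine oil into the right thigh of female mice (4–5 weeks old). Radiolabelled albumin tracer (5–10 MBq; 130 MBq/μmol) injected. Mice killed under anaesthesia at 30 and 60 min post-injection. Inflamed tissue and organs collected, weighed, gamma-counted, and expressed as %ID/g. n = 3, mean ± SD.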"}, "[1]": {"assay": "Biodistribution of ^68Ga-DOTA-RGD in MGC-803 tumor-bearing mice", "assay_type": "in vivo", "conditions": "BALB/c nude, mouse, tumor (MGC-803 xenograft), iv, 10 MBq, total radioactivity", "procedure,_shortened": "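Female BALB/c nude mice (4–5 weeks, SPF) bearing s.c. right-shoulder xenografts of 5 × 10^6 MGC-803 cells in PBS; cells grown in DMEM/10% FBS, 37 °C, 5% CO2. Injected 10 MBq radiotracer (740 MBq/μmol), killed at 60 and 180 min. Blocking by co-injection of excess unlabelled thiol peptide (50 mg/kg), 180 min. Ten tissues weighed and gamma-counted, expressed as %ID/g; n = 3.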"}},
  "note": "Where a SMILES comes first, the peptide text is derived from it. [ ]: non-standard residue; d: D form. The star is where a group is joined. X1 = O=C(O)CN1CCN(CC(=O)O)CCN(CC(=O)NCCN2C(=O)CC(*)C2=O)CCN(CC(=O)O)CC1",
  "data": [
    {"compound": "^68Ga-DOTA-BSA: ^68Ga-labeled DOTA-Mal conjugated to DTT-treated bovine serum albumin (HS-BSA)", "values": [
      {"measurement": "uptake in inflammatory tissues", "setting": "inflamed tissue; 0.5 h after injection", "value": "4.32 ± 1.10", "unit": "% ID/g"},
      {"measurement": "uptake in inflammatory tissues", "setting": "inflamed tissue; 1 h after injection", "value": "6.50 ± 0.40", "unit": "% ID/g"}
    ]},
    {"compound": "N=C(N)NCCC[C@@H]1NC(=O)[C@H](CSC2CC(=O)N(CCNC(=O)CN3CCN(CC(=O)O)CCN(CC(=O)O)CCN(CC(=O)O)CC3)C2=O)NC(=O)[C@H](CCCCN)NC(=O)[C@@H](Cc2ccc(O)cc2)NC(=O)[C@H](CC(=O)O)NC(=O)CNC1=O", "note": "(stereo partly shown) [^68Ga-DOTA-RGD, metal not drawn] (cyclo(RGD[dY]KC(X1)))", "values": [
      {"measurement": "tissue uptake at 1 h", "setting": "[1]", "value": "4.31 ± 0.93", "unit": "%ID/g"},
      {"measurement": "tissue uptake at 3 h", "setting": "[1]", "value": "8.3 ± 0.92", "unit": "%ID/g"}
    ]}
  ]
}
